Results: article PMC4355479 (Molecular cell, 2015)

How the values were obtained:
[1] = tested on: MZM-REP, REP mutant; experiment: ITC with REP mutant of MZM-REP; assay type: binding; conditions: 25 C; 42 μM; HEPES pH 7.4, 500 mM NaCl; REP side mutated; Figure 5C
Method in brief: (§1)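 MZM-REP protein is expressed as an N-terminal His6-SUMO fusion and loaded in the ITC cell at 42 μM, 25 C, stirred at 1000 RPM. Jag1 tail polypeptide is the titrant. Binding parameters come from a one-site binding model fit.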

[2] = tested on: MZM-REP protein of Mib1 with deletion of residues 315-330; experiment: ITC with crystallization construct MZM-REP; assay type: binding; conditions: Table S1
Method in brief: as §1

[3] = tested on: Mib1 with deletion of either the MZM or REP region; experiment: Co-immunoprecipitation with Mib1 lacking MZM or REP region; assay type: cell-based; conditions: HEK293T cells, Figure S1A
[4] = tested on: mutated Mib1 (ΔRNG); experiment: Co-immunoprecipitation with Mib1 mutated at MZM and/or REP interface; assay type: cell-based; conditions: HEK293T cells, Figure 5D
Method in brief: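 Myc-tagged Mib1 (ΔRNG) and V5-tagged Jag1 co-transfected into sub-confluent HEK293T cells by lipofection. After 48 hr, cells lysed on ice in 0.5% Fos-Choline 12, 50 mM HEPES pH 7.4, 150 mM NaCl, DTT, ZnCl2, CaCl2 and protease inhibitors. Cleared lysate incubated with anti-V5 agarose for 1 hr at 4 C. Beads washed 3x, then analysed by anti-Myc and anti-V5 Western blot.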

[5] = tested on: Mib1 with Asp to Asn mutations in one or both Mib repeat(s); experiment: Co-immunoprecipitation with Mib1 Asp to Asn mutants in one or both Mib repeat; assay type: cell-based; conditions: HEK293T cells, Figure S3D

| effect of Mib1 Δ315-330 deletion on binding to Jag1 [2] | Substance | binding to REP mutant by ITC [1] | co-immunoprecipitation with Mib1 lacking MZM or REP region [3] | co-immunoprecipitation with Mib1, both interfaces mutated ([4]; both interfaces in combination) | co-immunoprecipitation with Mib1, MZM interface mutated ([4]; mutation targeting MZM:N-box interface alone) | co-immunoprecipitation with Mib1, REP interface mutated ([4]; mutation targeting REP:C-box interface alone) | contribution of Mib repeats to C-box binding, co-immunoprecipitation [5] |
| --- | --- | --- | --- | --- | --- | --- | --- |
| – | full-length tail: Jag1 intracellular tail; HA-tagged in ubiquitin transfer; as DLL4 chimera in reporter assay | attenuates binding | – | – | – | – | – |
| does not deleteriously affect binding | Jag1: Jag1 construct, V5-tagged in co-immunoprecipitation | – | eliminates co-immunoprecipitation (co-IP) | prevent co-immunoprecipitation | prevent co-immunoprecipitation | prevent co-immunoprecipitation | first Mib repeat exerts a dominant role in C-box binding |
